What was measured:
[1] = test system: LoVo cells; experiment: Cell growth inhibitory activity; format: cell-based, human; conditions: read-out: IC50 LoVo; 72 h, MTT; mean ± SE
Procedure, shortened: (§1)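 Jurkat, CEM and SEM cells were grown in RPMI-1640, and HeLa, MCF-7, HT-29 and LoVo in DMEM, each with 10% FBS and penicillin/streptomycin. Wells got 8 × 10^3 cells and were preincubated 18 h at 37 °C in 5% CO2. Test compound from a 10 mM DMSO stock was diluted in medium (final DMSO ≤0.25%) and applied for 72 h. Read-out was MTT. IC50 is the concentration giving 50% inhibition of proliferation, from dose–response curves of ≥3 independent experiments, mean ± SE.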

[2] = test system: SEM cells; experiment: Cell growth inhibitory activity; format: cell-based, human; conditions: read-out: IC50 SEM; 72 h, MTT; mean ± SE
Procedure, shortened: as §1

[3] = test system: MCF-7 cells; experiment: Cell growth inhibitory activity; format: cell-based, human; conditions: read-out: IC50 MCF-7; 72 h, MTT; mean ± SE
Procedure, shortened: as §1

[4] = test system: HT-29 cells; experiment: Cell growth inhibitory activity; format: cell-based, human; conditions: read-out: IC50 HT-29; 72 h, MTT; mean ± SE
Procedure, shortened: as §1

[5] = test system: panel of seven human cancer cell lines; experiment: Antiproliferative activity across the panel of seven cancer cell lines; format: cell-based; conditions: 4′-methoxy replaced by 4′-ethoxy
Procedure, shortened: as §1

[6] = test system: Jurkat cells; experiment: Cell growth inhibitory activity; format: cell-based, human; conditions: read-out: IC50 Jurkat; 72 h, MTT; mean ± SE
Procedure, shortened: as §1

[7] = test system: CEM cells; experiment: Cell growth inhibitory activity; format: cell-based, human; conditions: read-out: IC50 CEM; 72 h, MTT; mean ± SE
Procedure, shortened: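 Human T-cell leukemia cells grown in RPMI-1640 with 10% FBS, penicillin G 115 units/mL and streptomycin 115 μg/mL. 8 × 10^3 cells/well were preincubated 18 h at 37 °C, 5% CO2, then exposed to graded compound concentrations in complete medium from 10 mM DMSO stocks (final DMSO ≤0.25%) for 72 h at 37 °C. Viability was read by MTT, and IC50 is the concentration inhibiting proliferation by 50%.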

[8] = test system: HeLa cells; experiment: Cell growth inhibitory activity; format: cell-based, human; conditions: read-out: IC50 HeLa; 72 h, MTT; mean ± SE
Procedure, shortened: as §1

Substance: 2-Bromo-N-(4-{(1E)-3-oxo-3-[(4-ethoxyphenyl)amino] prop-1-en-1-yl}phenyl)-acrylamide [4j]
- IC50 [1]: 850 ± 30 nM
- IC50 [2]: 180 ± 40 nM
- IC50 [3]: 5500 ± 1000 nM
- IC50 [4]: 3400 ± 300 nM
- fold reduction in activity vs 4i [5]: 2–4 fold
- IC50 [6]: 930 ± 120 nM
- IC50 [7]: 98 ± 33 nM
- IC50 [8]: 2000 ± 130 nM

Reference: publication PMC4094378 (European journal of medicinal chemistry, 2014)
